Each block holds one compound with its values, some of them ahead of it.
Columns and labels:
[1] = target: Mitogen-activated protein kinase 14 (Rattus norvegicus) (UniProt P70618); test: In vivo percent inhibition of LPS stimulated TNF alpha synthesis in rat at a concentration of 30 mg/kg; assay type: functional, organism-based; parameters: dose 30 mg/kg
Outline: (§1)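 Female Wistar/Han rats, 8 per group, were dosed orally at −30 min with compound in CMC vehicle (0.9% NaCl, 0.5% Na-CMC, 0.4% polysorbate 80, 0.9% benzyl alcohol) or with vehicle alone. LPS 50 μg/kg was given ip at 0 h. At 1.5 h, blood was taken by cardiocentesis after CO₂ euthanasia, and serum TNFα was measured by ELISA against vehicle controls.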

[2] = target: T1, Mitogen-activated protein kinase 14 (Homo sapiens, UniProt Q16539); test: In vitro inhibitory concentration against Mitogen-activated protein kinase p38 alpha
T1 sequence (Q16539 whole entry): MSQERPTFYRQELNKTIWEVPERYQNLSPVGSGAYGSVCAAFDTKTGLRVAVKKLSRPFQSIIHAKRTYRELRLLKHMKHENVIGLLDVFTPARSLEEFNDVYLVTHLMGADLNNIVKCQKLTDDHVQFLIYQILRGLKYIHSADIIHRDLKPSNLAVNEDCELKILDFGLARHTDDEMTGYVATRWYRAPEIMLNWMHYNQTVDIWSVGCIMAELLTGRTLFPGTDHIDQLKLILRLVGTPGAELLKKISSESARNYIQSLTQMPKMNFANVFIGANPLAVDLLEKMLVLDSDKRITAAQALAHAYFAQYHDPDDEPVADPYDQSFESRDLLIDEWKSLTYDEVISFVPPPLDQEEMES

[3] = AUC at a dose of 10 mg/Kg administered perorally in female hanover-wistar rat; assay type: ADME, organism-based; settings: plasma, po
Outline: (§2)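 Female Wistar/Han rats (180–220 g, n=3 per regime) received a single 10 mg/kg oral suspension in 0.9% NaCl, 0.5% Na-CMC, 0.4% polysorbate 80 and 0.9% benzyl alcohol. Blood was taken at 1, 3, 6, 8 and 24 h by orbital sinus or cardiac puncture. Plasma drug was measured by LC/MS after acetonitrile precipitation; the comparison arm was a 10 mg/kg IV bolus.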

[4] = target: Mitogen-activated protein kinase 8 (Homo sapiens, UniProt P45983); test: Inhibition of c-Jun N-terminal kinase 1
Chain of Mitogen-activated protein kinase 8 (P45983 whole entry): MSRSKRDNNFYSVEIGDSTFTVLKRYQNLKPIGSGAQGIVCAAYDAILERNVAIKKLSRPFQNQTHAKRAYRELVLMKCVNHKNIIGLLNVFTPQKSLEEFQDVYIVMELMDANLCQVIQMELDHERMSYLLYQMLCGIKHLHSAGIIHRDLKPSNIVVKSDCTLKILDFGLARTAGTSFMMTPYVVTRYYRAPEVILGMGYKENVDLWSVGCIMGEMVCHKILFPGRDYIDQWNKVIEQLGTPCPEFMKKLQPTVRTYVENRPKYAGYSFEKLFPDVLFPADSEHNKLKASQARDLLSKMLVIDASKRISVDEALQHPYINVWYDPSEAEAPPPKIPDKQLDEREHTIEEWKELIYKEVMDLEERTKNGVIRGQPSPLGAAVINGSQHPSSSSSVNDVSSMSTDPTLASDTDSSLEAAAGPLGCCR

[5] = CL at a dose of 10 mg/Kg administered intravenously in female hanover-wistar rat; assay type: ADME, organism-based; settings: in vivo, iv
Outline: (§3)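 Female Wistar/Han rats weighing 180–220 g, 3 per dose regime, received a single 10 mg/kg IV bolus in 50% cyclodextran/water. Blood was drawn under CO₂:O₂ (60:40) via orbital sinus or cardiac puncture at 1, 3, 6, 8 and 24 h. Plasma was protein-precipitated with acetonitrile, diluted in 50 mM formate buffer and quantified by LC/MS.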

[6] = AUC at a dose of 10 mg/Kg administered intravenously in female hanover-wistar rat; assay type: ADME, organism-based; settings: plasma, iv; outline: as §3
[7] = species: Homo sapiens; test: Caco-2 permeability was determined; activity value is 5.8*10e-5; assay type: ADME
[8] = target: Protein kinase C (PKC); test: Inhibition of Protein kinase C; assay type: protein assay
[9] = T max at a dose of 10 mg/Kg administered perorally in female hanover-wistar rat; assay type: ADME, organism-based; settings: in vivo, po; outline: as §2
[10] = target: Tyrosine-protein kinase Fyn (Homo sapiens, UniProt P06241); test: Inhibition of p55 Fyn kinase
Chain of Tyrosine-protein kinase Fyn (P06241 whole entry): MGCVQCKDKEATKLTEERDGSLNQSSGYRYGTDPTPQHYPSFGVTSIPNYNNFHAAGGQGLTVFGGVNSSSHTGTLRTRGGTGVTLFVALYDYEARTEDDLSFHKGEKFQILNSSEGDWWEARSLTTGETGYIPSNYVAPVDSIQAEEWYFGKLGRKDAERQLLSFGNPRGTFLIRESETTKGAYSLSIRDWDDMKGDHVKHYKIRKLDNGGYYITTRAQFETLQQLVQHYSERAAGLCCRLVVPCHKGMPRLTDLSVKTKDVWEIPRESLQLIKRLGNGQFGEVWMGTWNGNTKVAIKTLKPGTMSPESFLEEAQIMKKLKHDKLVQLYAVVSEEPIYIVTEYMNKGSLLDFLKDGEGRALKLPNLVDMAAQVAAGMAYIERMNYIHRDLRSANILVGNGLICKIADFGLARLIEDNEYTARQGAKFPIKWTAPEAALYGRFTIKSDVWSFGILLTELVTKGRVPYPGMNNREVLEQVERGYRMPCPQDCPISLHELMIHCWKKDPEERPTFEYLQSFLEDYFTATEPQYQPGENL

[11] = target: Cyclin-dependent kinase 4 (Homo sapiens, UniProt P11802); test: Inhibition of Cyclin-dependent kinase 4
Chain of Cyclin-dependent kinase 4 (P11802 whole entry): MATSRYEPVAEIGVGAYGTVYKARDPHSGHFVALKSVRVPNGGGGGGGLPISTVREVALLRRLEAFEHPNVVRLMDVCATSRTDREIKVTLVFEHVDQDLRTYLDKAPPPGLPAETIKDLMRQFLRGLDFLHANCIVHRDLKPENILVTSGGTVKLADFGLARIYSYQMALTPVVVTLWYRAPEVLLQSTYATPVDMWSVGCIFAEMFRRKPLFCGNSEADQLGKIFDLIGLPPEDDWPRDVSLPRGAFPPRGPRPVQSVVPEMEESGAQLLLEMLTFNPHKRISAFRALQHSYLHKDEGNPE

[12] = target: Cyclin-dependent kinase 3 (Homo sapiens, UniProt Q00526); test: Inhibition of Cyclin-dependent kinase 3
Chain of Cyclin-dependent kinase 3 (Q00526 whole entry): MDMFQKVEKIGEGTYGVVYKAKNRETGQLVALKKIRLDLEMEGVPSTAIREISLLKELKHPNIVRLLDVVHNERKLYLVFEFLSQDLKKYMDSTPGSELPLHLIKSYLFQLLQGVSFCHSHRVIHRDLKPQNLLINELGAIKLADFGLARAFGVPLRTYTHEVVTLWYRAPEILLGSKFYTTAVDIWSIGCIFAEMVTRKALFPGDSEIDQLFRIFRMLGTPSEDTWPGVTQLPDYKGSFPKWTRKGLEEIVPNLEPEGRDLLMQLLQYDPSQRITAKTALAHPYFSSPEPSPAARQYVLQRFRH

[13] = target: Cyclin-dependent kinase 2 (Homo sapiens, UniProt P24941); test: Inhibition of Cyclin-dependent kinase 2
[14] = target: Mitogen-activated protein kinase; ERK1/ERK2 (Homo sapiens, UniProt P27361+P28482); test: Inhibition of Mitogen-activated protein kinase ERK; assay type: protein assay
[15] = T 1/2 at a dose of 10 mg/Kg administered perorally in female hanover-wistar rat; assay type: ADME, organism-based; settings: in vivo, po; outline: as §2
[16] = target: Cyclin-dependent kinase 1 (Homo sapiens, UniProt P06493); test: Inhibition of Cyclin-dependent kinase 1
Chain of Cyclin-dependent kinase 1 (P06493 whole entry): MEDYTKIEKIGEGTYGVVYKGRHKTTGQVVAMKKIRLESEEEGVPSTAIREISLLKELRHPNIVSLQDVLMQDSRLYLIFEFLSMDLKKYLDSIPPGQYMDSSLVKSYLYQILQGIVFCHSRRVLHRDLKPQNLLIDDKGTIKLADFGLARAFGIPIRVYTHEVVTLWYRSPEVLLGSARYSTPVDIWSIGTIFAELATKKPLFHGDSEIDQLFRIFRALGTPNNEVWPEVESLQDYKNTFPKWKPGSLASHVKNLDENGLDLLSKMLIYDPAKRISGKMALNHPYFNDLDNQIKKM

[17] = target: MAP kinase-activated protein kinase 2 (Homo sapiens, UniProt P49137); test: Inhibition of MAP kinase-activated protein kinase 2
Chain of MAP kinase-activated protein kinase 2 (P49137 whole entry): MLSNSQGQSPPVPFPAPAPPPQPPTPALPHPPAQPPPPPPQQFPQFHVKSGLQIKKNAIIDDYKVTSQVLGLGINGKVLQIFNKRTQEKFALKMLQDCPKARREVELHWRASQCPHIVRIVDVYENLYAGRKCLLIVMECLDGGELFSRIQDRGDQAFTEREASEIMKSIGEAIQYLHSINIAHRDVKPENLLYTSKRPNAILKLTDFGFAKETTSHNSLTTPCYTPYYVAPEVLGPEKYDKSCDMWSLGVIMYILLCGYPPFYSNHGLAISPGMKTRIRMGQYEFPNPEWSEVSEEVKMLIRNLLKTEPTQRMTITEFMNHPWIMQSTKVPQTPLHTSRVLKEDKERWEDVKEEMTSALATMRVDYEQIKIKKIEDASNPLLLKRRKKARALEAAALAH

[18] = target: Vascular endothelial growth factor receptor 2 (Homo sapiens, UniProt P35968); test: Inhibition of Vascular endothelial growth factor receptor 2
Chain of Vascular endothelial growth factor receptor 2 (P35968 whole entry): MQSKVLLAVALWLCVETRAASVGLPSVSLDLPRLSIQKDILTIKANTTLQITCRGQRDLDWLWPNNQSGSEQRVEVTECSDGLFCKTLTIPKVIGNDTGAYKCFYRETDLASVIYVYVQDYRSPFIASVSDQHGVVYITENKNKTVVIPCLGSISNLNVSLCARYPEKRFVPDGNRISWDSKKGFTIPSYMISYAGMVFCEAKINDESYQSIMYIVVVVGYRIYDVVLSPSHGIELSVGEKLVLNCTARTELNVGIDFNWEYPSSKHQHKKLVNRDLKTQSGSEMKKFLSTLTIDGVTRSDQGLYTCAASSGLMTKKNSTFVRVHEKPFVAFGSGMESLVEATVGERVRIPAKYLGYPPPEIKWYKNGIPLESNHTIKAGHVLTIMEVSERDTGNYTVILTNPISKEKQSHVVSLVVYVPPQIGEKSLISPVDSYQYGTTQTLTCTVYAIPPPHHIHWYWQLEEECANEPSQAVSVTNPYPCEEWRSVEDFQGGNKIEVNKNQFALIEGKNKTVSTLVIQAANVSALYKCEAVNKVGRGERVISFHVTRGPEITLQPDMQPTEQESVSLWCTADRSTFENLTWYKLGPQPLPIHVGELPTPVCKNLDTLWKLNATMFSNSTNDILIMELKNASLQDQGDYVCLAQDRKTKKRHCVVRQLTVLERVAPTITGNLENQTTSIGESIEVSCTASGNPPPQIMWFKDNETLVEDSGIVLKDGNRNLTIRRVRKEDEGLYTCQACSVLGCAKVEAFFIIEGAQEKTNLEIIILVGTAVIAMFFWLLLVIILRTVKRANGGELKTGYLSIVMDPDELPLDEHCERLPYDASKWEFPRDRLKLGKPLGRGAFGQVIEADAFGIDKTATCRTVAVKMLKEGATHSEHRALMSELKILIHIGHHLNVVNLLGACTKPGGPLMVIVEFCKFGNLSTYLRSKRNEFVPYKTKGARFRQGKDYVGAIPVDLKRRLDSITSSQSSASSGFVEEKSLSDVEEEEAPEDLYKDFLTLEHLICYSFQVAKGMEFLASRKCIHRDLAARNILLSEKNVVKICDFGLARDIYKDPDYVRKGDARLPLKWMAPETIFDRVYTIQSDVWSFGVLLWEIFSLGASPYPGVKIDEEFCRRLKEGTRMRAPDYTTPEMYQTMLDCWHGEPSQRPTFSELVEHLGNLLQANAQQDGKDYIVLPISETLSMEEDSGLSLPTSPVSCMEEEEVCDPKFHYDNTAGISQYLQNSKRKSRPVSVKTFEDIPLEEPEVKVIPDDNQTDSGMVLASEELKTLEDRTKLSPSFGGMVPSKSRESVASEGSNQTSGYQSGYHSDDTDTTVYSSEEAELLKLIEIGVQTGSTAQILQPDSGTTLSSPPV

[19] = target: T1, Mitogen-activated protein kinase 14; test: Inhibition of Mitogen-activated protein kinase p38 alpha
Outline: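 Human recombinant active p38α (5 nM) in MOPS pH 7.4 buffer (40 mM MgCl₂, 1 mM DTT, β-glycerophosphate, EGTA, orthovanadate) was preincubated 10 min at room temperature with compound (0–10 μM, DMSO). Reaction was started with γ-[³³P]ATP (50 μM) and MBP (35 μM), run 30 min at 30 °C, then captured on phosphocellulose, acid-washed and counted. IC50 was fitted as fractional activity = 1/([I]/IC50 + 1).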

[20] = target: T2, Inhibitor of nuclear factor kappa-B kinase subunit beta (Homo sapiens, UniProt O14920); test: Inhibition of I-kappa-B-kinase beta
T2 sequence (O14920 whole entry): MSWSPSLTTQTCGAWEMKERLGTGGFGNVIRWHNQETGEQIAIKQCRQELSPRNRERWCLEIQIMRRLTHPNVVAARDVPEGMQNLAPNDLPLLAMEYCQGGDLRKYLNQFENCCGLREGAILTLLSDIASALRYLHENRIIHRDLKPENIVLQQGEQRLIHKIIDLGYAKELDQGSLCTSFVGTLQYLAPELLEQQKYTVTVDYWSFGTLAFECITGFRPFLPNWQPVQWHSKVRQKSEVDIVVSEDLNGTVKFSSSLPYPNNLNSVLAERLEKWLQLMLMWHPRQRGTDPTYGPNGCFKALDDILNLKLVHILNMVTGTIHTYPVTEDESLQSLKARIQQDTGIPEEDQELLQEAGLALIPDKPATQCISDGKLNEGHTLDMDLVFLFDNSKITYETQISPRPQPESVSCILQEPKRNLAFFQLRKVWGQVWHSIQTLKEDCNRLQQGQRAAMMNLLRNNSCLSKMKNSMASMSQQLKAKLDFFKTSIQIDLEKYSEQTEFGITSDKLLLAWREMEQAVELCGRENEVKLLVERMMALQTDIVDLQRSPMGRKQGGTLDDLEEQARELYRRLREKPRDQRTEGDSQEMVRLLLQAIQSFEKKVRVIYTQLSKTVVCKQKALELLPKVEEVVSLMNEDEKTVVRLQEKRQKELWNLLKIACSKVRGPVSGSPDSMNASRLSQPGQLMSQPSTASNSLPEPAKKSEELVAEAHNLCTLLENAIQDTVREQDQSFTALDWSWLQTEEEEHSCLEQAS

[21] = target: Interleukin-1 receptor-associated kinase 1 (Homo sapiens, UniProt P51617); test: Inhibition of interleukin-1 receptor-associated kinase 1
Chain of Interleukin-1 receptor-associated kinase 1 (P51617 whole entry): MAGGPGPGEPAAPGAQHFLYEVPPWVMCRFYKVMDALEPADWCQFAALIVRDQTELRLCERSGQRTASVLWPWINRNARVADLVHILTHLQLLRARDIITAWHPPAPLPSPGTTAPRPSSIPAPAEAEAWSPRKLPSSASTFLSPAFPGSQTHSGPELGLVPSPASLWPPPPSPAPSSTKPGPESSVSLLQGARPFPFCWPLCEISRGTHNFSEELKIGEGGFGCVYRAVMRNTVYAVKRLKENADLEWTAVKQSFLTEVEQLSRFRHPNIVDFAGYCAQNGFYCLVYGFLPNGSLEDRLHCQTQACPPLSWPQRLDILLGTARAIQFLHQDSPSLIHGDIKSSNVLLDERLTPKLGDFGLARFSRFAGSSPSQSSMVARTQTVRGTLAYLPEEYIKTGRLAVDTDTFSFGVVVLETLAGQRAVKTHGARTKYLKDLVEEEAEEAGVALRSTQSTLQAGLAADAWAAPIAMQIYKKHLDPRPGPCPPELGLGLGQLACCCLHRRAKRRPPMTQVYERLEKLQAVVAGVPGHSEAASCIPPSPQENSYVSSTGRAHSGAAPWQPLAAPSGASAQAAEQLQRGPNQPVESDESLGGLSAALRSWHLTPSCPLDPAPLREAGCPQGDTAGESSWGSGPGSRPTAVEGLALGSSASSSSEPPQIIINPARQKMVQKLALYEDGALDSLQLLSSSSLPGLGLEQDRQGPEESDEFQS

[22] = Bioavailability at a dose of 10 mg/Kg administered perorally in female hanover-wistar rat; assay type: ADME, organism-based; settings: in vivo, po; outline: as §2
[23] = target: T3, Interleukin-1 receptor-associated kinase 4 (Homo sapiens, UniProt Q9NWZ3); test: Inhibition of Interleukin-1 receptor-associated kinase-4
T3 sequence (Q9NWZ3 whole entry): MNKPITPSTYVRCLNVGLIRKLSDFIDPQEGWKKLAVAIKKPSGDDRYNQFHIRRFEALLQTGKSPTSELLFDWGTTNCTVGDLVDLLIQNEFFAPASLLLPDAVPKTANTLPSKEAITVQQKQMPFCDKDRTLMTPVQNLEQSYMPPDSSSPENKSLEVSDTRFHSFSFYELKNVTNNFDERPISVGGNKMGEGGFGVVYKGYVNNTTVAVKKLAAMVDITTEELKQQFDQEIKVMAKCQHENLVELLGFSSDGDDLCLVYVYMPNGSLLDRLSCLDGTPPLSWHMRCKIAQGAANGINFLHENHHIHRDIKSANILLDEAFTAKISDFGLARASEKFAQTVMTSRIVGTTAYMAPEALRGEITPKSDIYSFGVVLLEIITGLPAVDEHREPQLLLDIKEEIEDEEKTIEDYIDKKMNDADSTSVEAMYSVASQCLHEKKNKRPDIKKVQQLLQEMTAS

[24] = T max at a dose of 10 mg/Kg administered intravenously in female hanover-wistar rat; assay type: ADME, organism-based; settings: in vivo, iv; outline: as §3
[25] = target: T4, MAP kinase p38 (Homo sapiens, UniProt O15264+Q15759+Q16539+P53778); test: Inhibition of LPS-induced p38-related IL1-beta production in human white blood cells; assay type: functional, cell-based
Outline: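 Heparinized whole blood from donors medication-free for at least 14 days. Compounds came from a 6 mM DMSO stock, six 3-fold serial dilutions in DMSO, then diluted 1/20 in RPMI and run in triplicate. Blood was preincubated with compound 30 min at 37 °C, then stimulated with E. coli 0127:B8 LPS at 0.5 μg/mL final overnight at 37 °C, 5% CO₂. Plasma IL-1β was measured by ELISA.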

[26] = C max at a dose of 10 mg/Kg administered perorally in female hanover-wistar rat; assay type: ADME, organism-based; parameters: dose 10 mg/Kg, route oral; settings: in vivo, po; outline: as §2
[27] = C max at a dose of 10 mg/Kg administered intravenously in female hanover-wistar rat; assay type: ADME, organism-based; parameters: dose 10 mg/Kg, route intravenous; settings: in vivo, iv; outline: as §3
[28] = species: Rattus norvegicus; test: Effective dose against LPS stimulated TNF alpha production in rats; assay type: functional; outline: as §1
[29] = target: T4, MAP kinase p38; test: In vitro inhibition of LPS induced p38-related TNFalpha release by THP-1 cells; assay type: functional, cell-based
Outline: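 THP-1 cells at 2.5×10⁶ cells/mL in RPMI with 15% FBS and 0.02 mM 2-mercaptoethanol were preincubated 30 min at 37 °C with compound in DMSO-containing medium (DMSO stated as 5% final). LPS was then added at 0.5 μg/mL final for a further 2 h. Supernatant TNFα was read by trapping ELISA with two anti-TNFα antibodies.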

[30] = T 1/2 at a dose of 10 mg/Kg administered intravenously in female hanover-wistar rat; assay type: ADME, organism-based; settings: in vivo, iv; outline: as §3
[31] = target: cAMP-dependent protein kinase (PKA) (Homo sapiens, UniProt P22694+P17612+P22612); test: Inhibition of Protein kinase A (PKA); assay type: protein assay
[32] = Partition coefficient (logP); assay type: physicochemical; settings: octanol/water

Chain of Mitogen-activated protein kinase 14 (Rattus norvegicus) (P70618 whole entry): as the sequence (Q16539 whole entry) above, with I17V, L48H, T263A, D321E, L332F counted along it

SMILES: Fc1ccc(-c2c(-c3ccncc3)n(CCN3CCCC3)c3cccnc23)cc1
inhibition [1]: 86%
IC50 [2]: 0.217 µM

SMILES: Fc1ccc(-c2c(-c3ccncc3)[nH]c3cccnc23)cc1
inhibition [1]: 46%
IC50 [2]: 0.0065 µM

SMILES: Fc1ccc(-c2c(-c3ccncc3)[nH]c3ccncc23)cc1
IC50 [2]: 3.1 µM

SMILES: O=C(O)Cn1c(-c2ccncc2)c(-c2ccc(F)cc2)c2ncccc21
inhibition [1]: 50%
IC50 [2]: 23.6 µM

SMILES: Fc1ccc(-c2c(-c3ccncc3)[nH]c3ccccc23)cc1
IC50 [2]: 1.8 µM

Continued, in another order:

inhibition [1]: 79%
IC50 [2]: 0.185 µM
SMILES: Fc1ccc(-c2c(-c3ccncc3)n(CCN3CCOCC3)c3cccnc23)cc1

IC50 [2]: 0.021 µM
SMILES: COCCn1c(-c2ccncc2)c(-c2ccc(F)cc2)c2ncccc21

AUC [3]: 20 µM·h
IC50 [4]: > 10 µM
clearance [5]: 1.2 L/h/kg
AUC [6]: 23.4 µM·h
Cell permeation [7]: Permeable
IC50 [8]: > 10 µM
Tmax [9]: 1 h
IC50 [10]: > 10 µM
IC50 [11]: > 25 µM
IC50 [12]: > 25 µM
IC50 [13]: > 25 µM
IC50 [14]: > 10 µM
half-life [15]: 1.5 h
IC50 [16]: > 25 µM
IC50 [17]: > 30 µM
IC50 [18]: > 10 µM
IC50 [19]: 0.00129 µM
IC50 [20]: > 30 µM
IC50 [21]: > 30 µM
bioavailability [22]: 85.6%
inhibition [1]: 88%
IC50 [23]: > 30 µM
Tmax [24]: < 1 h
IC50 [25]: 0.21 µM
Cmax [26]: 6.9 µM
Cmax [27]: 10.3 µM
IC50 [29]: 0.0017 µM
IC50 [2]: 0.001 µM
half-life [30]: 1.1 h
IC50 [31]: > 10 µM
logP [32]: 3.5
SMILES: C[C@H](O)CNc1cc(-c2[nH]c3cccnc3c2-c2ccc(F)cc2)ccn1
ED50 [28]: 2 mg/kg

inhibition [1]: 98%
IC50 [2]: 0.053 µM
SMILES: Fc1ccc(-c2c(-c3ccncc3)[nH]c3nccnc23)cc1

IC50 [2]: 0.172 µM
SMILES: OCCn1c(-c2ccncc2)c(-c2ccc(F)cc2)c2ncccc21
